In paper PMC3431965 (The Journal of organic chemistry, 2012):
Residue numbers refer to the chain shown, from its start. Like-named read-outs stand apart in the source and are kept apart here.

Tests used:
[1] = molecular target: T1, ceramide-specific glucosyltransferase (Mus musculus, UniProt O88693); experiment: Ceramide-specific glucosyltransferase assay, mouse testicular microsomes; assay type: biochemical, C57BL/6 mouse
T1 sequence (O88693 1-394): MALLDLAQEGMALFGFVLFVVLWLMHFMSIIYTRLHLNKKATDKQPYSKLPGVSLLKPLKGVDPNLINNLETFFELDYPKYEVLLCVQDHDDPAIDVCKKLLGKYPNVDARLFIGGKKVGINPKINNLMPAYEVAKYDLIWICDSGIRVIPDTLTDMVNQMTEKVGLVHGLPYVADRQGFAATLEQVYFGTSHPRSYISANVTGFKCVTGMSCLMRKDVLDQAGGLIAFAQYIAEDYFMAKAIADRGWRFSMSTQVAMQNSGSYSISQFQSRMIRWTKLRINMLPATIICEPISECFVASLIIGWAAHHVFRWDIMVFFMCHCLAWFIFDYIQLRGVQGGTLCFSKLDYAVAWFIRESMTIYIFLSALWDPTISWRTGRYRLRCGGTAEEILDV

[2] = molecular target: T2, ceramide-specific glucosyltransferase (Rattus norvegicus, UniProt Q9R0E0); experiment: Ceramide-specific glucosyltransferase assay, rat testicular microsomes; assay type: biochemical, Long Evans (LE) rat
T2 sequence (Q9R0E0 1-394): T1 sequence (O88693 1-394) with D96E, K164R, R249K, T377A

[3] = molecular target: β-galactosidase (Escherichia coli) (Escherichia coli, UniProt P00722); experiment: biochemical; details: for remaining activity at 100 µM: read-out: β-Gal % Ra (% remaining activity at 100 µM); for β-Gal % Ra (% remaining activity at 100 µM): 100 µM compound
Chain of β-galactosidase (Escherichia coli) (P00722 2-1024): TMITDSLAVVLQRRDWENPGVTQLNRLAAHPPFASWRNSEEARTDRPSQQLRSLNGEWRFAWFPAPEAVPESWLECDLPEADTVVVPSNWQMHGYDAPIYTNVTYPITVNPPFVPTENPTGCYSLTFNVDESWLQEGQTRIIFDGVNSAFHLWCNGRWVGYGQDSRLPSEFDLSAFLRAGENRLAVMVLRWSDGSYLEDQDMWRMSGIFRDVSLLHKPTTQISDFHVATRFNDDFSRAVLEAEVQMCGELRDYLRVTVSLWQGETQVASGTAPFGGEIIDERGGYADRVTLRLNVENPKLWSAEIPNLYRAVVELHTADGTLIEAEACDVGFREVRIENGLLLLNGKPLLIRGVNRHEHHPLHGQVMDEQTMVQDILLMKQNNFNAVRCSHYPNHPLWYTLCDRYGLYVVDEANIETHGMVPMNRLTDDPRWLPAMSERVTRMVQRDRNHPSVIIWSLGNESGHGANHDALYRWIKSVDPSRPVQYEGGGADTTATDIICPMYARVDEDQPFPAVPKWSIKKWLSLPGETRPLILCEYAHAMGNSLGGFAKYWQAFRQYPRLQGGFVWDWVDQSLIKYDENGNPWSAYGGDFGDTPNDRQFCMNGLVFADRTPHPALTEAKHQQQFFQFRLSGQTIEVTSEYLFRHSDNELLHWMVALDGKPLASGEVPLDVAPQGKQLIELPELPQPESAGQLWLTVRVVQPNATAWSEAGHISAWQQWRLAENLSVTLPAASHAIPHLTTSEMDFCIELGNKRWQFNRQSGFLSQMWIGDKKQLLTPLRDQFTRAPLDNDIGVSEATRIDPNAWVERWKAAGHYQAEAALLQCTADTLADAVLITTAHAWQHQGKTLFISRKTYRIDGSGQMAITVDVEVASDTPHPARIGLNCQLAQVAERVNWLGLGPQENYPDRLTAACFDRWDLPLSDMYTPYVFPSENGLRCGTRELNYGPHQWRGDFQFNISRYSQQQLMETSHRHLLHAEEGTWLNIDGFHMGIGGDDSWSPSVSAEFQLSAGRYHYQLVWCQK

[4] = tested on: α-glucosidase (Saccharomyces cerevisiae); experiment: Glycosidase inhibition assay, α-glucosidase; assay type: biochemical; details: substrate at Km; for α-Glc % Ra (% remaining activity at 100 µM): 100 µM compound
[5] = tested on: β-mannosidase (Roman snail); experiment: Glycosidase inhibition assay, β-mannosidase; assay type: biochemical; details: 100 µM compound; substrate at Km
How it was run: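 Test compound is at 100 µM. Enzyme addition starts the reaction, which runs 4–5 min at room temperature before quenching with 0.2 M sodium borate (pH 9.8). Absorbance is read at 405 nm and given as % remaining activity.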

β-glucosidase (almond) = experiment: Glycosidase inhibition assay, β-glucosidase; assay type: biochemical; details: substrate at Km; for β-Glc % Ra (% remaining activity at 100 µM): 100 µM compound; for IC50: read-out: β-Glc IC50
How it was run: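 Enzyme is added last; incubation is 4–5 min at room temperature, then 0.2 M sodium borate (pH 9.8) quenches. Absorbance at 405 nm gives % remaining activity at 100 µM compound. IC50 comes from non-linear fitting of relative activity versus concentration to a Hill-slope equation.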

[6] = molecular target: T3, α-mannosidase (jack bean) (Canavalia ensiformis, UniProt C0HJB3); experiment: Glycosidase inhibition assay, α-mannosidase; assay type: biochemical; details: for remaining activity at 100 µM: read-out: α-Man % Ra (% remaining activity at 100 µM); for α-Man % Ra (% remaining activity at 100 µM): 100 µM compound, substrate at Km
T3 sequence (C0HJB3 1-562 limits assumed): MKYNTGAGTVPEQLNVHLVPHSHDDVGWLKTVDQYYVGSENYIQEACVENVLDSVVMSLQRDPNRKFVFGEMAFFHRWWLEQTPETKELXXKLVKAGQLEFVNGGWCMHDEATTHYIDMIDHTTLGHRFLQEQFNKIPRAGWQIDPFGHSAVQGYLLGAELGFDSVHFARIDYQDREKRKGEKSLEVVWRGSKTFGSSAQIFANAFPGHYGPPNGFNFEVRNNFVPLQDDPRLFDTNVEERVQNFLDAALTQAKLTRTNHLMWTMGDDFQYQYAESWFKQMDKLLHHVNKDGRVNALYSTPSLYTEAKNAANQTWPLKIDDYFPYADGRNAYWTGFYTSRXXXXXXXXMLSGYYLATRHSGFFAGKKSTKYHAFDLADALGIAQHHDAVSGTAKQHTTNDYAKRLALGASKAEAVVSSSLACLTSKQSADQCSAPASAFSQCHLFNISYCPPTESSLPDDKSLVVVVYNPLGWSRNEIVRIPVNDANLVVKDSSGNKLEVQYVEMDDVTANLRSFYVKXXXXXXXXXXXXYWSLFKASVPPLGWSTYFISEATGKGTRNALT
T3 sequence (C0HJB3 563-981 partner limits assumed): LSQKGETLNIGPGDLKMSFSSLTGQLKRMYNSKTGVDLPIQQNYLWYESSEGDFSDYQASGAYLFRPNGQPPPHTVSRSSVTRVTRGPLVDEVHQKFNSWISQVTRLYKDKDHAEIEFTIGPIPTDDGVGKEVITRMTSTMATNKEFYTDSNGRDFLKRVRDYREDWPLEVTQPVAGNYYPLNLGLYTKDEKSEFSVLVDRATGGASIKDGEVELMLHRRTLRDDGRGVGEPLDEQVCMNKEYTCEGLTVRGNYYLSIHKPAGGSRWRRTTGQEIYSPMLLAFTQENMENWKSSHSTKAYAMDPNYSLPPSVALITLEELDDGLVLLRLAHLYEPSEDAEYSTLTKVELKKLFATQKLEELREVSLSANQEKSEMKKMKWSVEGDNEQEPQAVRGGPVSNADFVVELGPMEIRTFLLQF
How it was run: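 Enzyme starts the reaction with test compound at 100 µM. After 4–5 min at room temperature, 0.2 M sodium borate (pH 9.8) quenches it. Absorbance is read at 405 nm and reported as % remaining activity.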

[7] = molecular target: α-galactosidase (green coffee beans) (Coffea arabica, UniProt Q42656); experiment: biochemical; details: for remaining activity at 100 µM: read-out: α-Gal % Ra (% remaining activity at 100 µM); for α-Gal % Ra (% remaining activity at 100 µM): 100 µM compound, substrate at Km
Chain of α-galactosidase (green coffee beans) (Q42656 16-378): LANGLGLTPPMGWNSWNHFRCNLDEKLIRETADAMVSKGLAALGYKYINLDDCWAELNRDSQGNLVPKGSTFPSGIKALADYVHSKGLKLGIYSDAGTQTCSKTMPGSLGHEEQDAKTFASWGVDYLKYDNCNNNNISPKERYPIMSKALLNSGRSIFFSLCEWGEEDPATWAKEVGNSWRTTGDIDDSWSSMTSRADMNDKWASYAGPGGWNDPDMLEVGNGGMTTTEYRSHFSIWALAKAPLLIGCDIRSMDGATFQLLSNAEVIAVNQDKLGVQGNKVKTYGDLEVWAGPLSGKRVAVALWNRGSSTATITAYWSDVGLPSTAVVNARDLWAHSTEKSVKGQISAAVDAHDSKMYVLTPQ

[8] = molecular target: T4, testicular β-glucosidase 2 (Rattus norvegicus, UniProt Q5M868); experiment: Testicular glucosidase assay; assay type: biochemical, Long Evans (LE) rat
T4 sequence (Q5M868 1-912): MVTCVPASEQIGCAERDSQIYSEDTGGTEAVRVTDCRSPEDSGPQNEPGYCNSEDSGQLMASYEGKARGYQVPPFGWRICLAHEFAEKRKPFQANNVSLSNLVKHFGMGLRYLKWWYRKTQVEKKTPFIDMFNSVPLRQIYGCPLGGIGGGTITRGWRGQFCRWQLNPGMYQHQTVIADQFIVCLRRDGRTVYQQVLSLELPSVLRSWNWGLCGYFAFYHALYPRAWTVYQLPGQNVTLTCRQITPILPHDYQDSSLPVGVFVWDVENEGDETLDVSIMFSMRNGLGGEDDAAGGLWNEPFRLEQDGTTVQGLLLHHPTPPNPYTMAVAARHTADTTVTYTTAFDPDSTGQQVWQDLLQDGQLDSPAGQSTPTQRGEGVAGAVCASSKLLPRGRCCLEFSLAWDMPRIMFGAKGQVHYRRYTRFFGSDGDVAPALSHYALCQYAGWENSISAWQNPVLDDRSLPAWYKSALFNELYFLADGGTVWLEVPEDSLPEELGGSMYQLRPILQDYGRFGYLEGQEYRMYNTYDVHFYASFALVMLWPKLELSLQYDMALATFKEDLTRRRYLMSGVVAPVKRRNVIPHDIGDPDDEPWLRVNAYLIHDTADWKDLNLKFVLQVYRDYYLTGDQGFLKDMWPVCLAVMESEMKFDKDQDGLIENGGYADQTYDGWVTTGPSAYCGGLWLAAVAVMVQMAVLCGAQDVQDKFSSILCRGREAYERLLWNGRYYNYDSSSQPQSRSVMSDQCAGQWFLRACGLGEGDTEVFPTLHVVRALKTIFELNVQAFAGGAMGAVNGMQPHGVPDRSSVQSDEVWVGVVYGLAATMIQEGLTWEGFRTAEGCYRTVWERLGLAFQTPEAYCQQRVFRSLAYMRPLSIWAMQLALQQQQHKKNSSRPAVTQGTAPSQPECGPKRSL

[9] = mouse testicular microsomes, n.i. = no inhibition at 1000 µM concentration
[10] = rat testicular microsomes, n.i. = no inhibition at 1000 µM concentration
[11] = read-out: ceramide-specific glucosyltransferase IC50 (C57BL/6, mouse), mouse testicular microsomes, n.i. = no inhibition at 1000 µM concentration
[12] = read-out: ceramide-specific glucosyltransferase IC50 (LE rat), rat testicular microsomes, n.i. = no inhibition at 1000 µM concentration

Row | SMILES | remaining activity at 100 µM [3] [%] | α-Glc % Ra (% remaining activity at 100 µM) [4] [%] | β-Man % Ra (% remaining activity at 100 µM) [5] [%] | β-Glc % Ra (% remaining activity at 100 µM) (β-glucosidase (almond)) [%] | β-Gal % Ra (% remaining activity at 100 µM) ([3]; substrate at Km) [%] | α-Man % Ra (% remaining activity at 100 µM) [6] [%] | α-Gal % Ra (% remaining activity at 100 µM) [7] [%] | also measured
1 | CCCCN1C/C=C\[C@@H](O)[C@H](O)[C@@H](O)C1 [Compound 3, (3S,4S,5R,Z)-1-Butyl-1,2,3,4,5,8-hexahydroazocine-3,4,5-triol] | 94 | 81 | 99 | 52 |  |  |  | ceramide-specific glucosyltransferase IC50 (C57BL/6, mouse) [1, 9]: n.i.; ceramide-specific glucosyltransferase IC50 (LE rat) [2, 10]: n.i.; IC50 (β-glucosidase (almond)): 105 µM; remaining activity at 100 µM [6]: 100%; remaining activity at 100 µM [7]: 100%
2 | CCCCCCCCCN1[C@H](CO)[C@@H](O)[C@@H]1CO [Compound 25, ((2R,3s,4S)-3-Hydroxy-1-nonylazetidine-2,4-diyl)dimethanol] |  |  | 76 | 26 | 107 | 92 | 66 | IC50 [1, 11]: 44 µM; IC50 [2, 12]: 91 µM; IC50 ([4]; read-out: α-Glc IC50): 0.6 µM; IC50 (β-glucosidase (almond)): 20 µM
3 | CCCCCCCCCN1C[C@@H](O)[C@@H](O)[C@@H](O)[C@H](O)[C@@H](O)C1 [Compound 6, (3S,4R,5S,6R,7R)-1-Nonylazocane-3,4,5,6,7-pentaol] |  | 84 | 99 | 85 | 92 | 100 | 100 | ceramide-specific glucosyltransferase IC50 (C57BL/6, mouse) [1, 9]: n.i.; IC50 [2, 12]: 127 µM
4 | CCCCCCCCCN1CCC[C@@H](O)[C@H](O)[C@@H](O)C1 [Compound 2, (3S,4S,5R)-1-Nonylazocane-3,4,5-triol] | 92 | 84 | 93 | 43 |  |  |  | ceramide-specific glucosyltransferase IC50 (C57BL/6, mouse) [1, 9]: n.i.; IC50 [8]: 803 µM; ceramide-specific glucosyltransferase IC50 (LE rat) [2, 10]: n.i.; IC50 (β-glucosidase (almond)): 92 µM; remaining activity at 100 µM [6]: 100%; remaining activity at 100 µM [7]: 100%
5 | OC[C@H]1NC[C@H](O)[C@@H](O)[C@@H]1O [DNJ, 1-deoxynojirimycin, reference compound] |  | 34 |  |  |  |  |  | 
6 | CCCCN1[C@H](CO)[C@@H](O)[C@@H]1CO [Compound 24, ((2R,3s,4S)-1-Butyl-3-hydroxyazetidine-2,4-diyl)dimethanol] |  | 65 | 113 | 101 | 109 | 99 | 106 | IC50 [1, 11]: > 300 µM; IC50 [2, 12]: > 300 µM
7 | CCCCN1[C@H](CO)C(O)[C@H]1CO [Compound 22, ((2R,4R)-1-Butyl-3-hydroxyazetidine-2,4-diyl)dimethanol] | 99 | 100 | 99 | 93 |  |  |  | IC50 [1]: > 300 µM; IC50 [8]: > 300 µM; IC50 [2]: > 300 µM; remaining activity at 100 µM [6]: 99%; remaining activity at 100 µM [7]: 100%
8 | CCCCN1C[C@H](O)[C@@H](O)[C@@H](O)[C@H]1CO [NB-DGJ, N-butyldeoxygalactonojirimycin, reference compound] | 9.6 |  |  |  |  |  |  | IC50 [3]: 6 µM
9 | OC[C@H]1NC[C@H](O)[C@@H](O)[C@H]1O [DGJ, 1-deoxygalactonojirimycin, reference compound] |  |  |  |  | 23 |  | 0.05 | IC50 ([3]; read-out: β-Gal IC50, substrate at Km): 40 µM
10 | O[C@H]1[C@H](O)[C@@H](O)CN2CC[C@H](O)[C@H]12 [Castano., castanospermine, reference compound] |  |  |  | 13.5 |  |  |  | 
11 | OC[C@H]1NC[C@@H](O)[C@@H](O)[C@@H]1O [DMJ, 1-deoxymannojirimycin, reference compound] |  |  | 77 |  |  | 75 |  | 
